ChEMBL document CHEMBL1255454, “Systematic approach to optimizing specifically targeted antimicrobial peptides against Streptococcus mutans” (2010)
Calls of active or inactive are those of the source. The calls are words filed in the database; no cut-off is given here.

Columns and labels:
[1] = system: Streptococcus mutans; assay: Antimicrobial activity against Streptococcus mutans UA159 after 16 to 20 hrs by broth microdilution assay; assay type: functional
Summary of the method: (§1)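 Broth microdilution. Twofold peptide dilutions were made in 50% BHI–50% sterile water for oral streptococci and in 1× Mueller-Hinton broth for the other bacteria. First round 500 to 0.97 µg/ml; a second round of 64 to 0.5 µg/ml was run in some cases, reporting its mode. Inoculum ~1 × 10^5 CFU/ml, 37°C for 16–20 h. Read A600; MIC taken as complete inhibition or ≥90% turbidity reduction versus peptide-free control.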

[2] = system: Streptococcus sanguinis; assay: Antimicrobial activity against Streptococcus sanguinis NY101 after 16 to 20 hrs by broth microdilution assay; assay type: functional; summary of the method: as §1
[3] = system: Streptococcus mitis; assay: Antimicrobial activity against Streptococcus mitis ATCC 903 after 16 to 20 hrs by broth microdilution assay; assay type: functional; summary of the method: as §1
[4] = Antimicrobial activity against Streptococcus gordonii Challis DL1 after 16 to 20 hrs by broth microdilution assay; assay type: functional, Streptococcus gordonii str. Challis; summary of the method: as §1
[5] = system: Staphylococcus aureus; assay: Antimicrobial activity against methicillin-resistant Staphylococcus aureus after 16 to 20 hrs by broth microdilution assay; assay type: functional
Summary of the method: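 MRSA grown aerobically in BHI at 37°C. Broth microdilution: 2-fold peptide dilutions in 1× Mueller-Hinton broth, first round 500 to 0.97 µg/ml; if activity below 62.5 µg/ml, sometimes a second round at 64 to 0.5 µg/ml, reporting the mode. Inoculum ~1 × 10^5 CFU/ml, 37°C for 16-20 h. A600 read. MIC = lowest concentration giving complete inhibition or ≥90% turbidity reduction versus peptide-free control.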

[6] = system: Pseudomonas aeruginosa; assay: Antimicrobial activity against Pseudomonas aeruginosa PAK after 16 to 20 hrs by broth microdilution assay; assay type: functional; summary of the method: as §1
[7] = system: Streptococcus mutans; assay: Antimicrobial activity against Streptococcus mutans UA159 assessed as inhibition of bacterial biofilm formation at 25 uM after 3 mins by fluorescence assay; assay type: functional
Summary of the method: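 S. mutans UA159 overnight culture was diluted 1:5,000 in TH with 1% sucrose and grown as biofilm for 24 h. Biofilms were exposed 3 min at room temperature to 25 µM fluorescein-labelled peptide in HEPES/NaHCO3/NaCl/MgCl2 buffer with 0.1% CTAB, pH 7.4, then washed twice. Green fluorescence images were taken and biofilm-associated green pixels quantified as binding intensity units.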

Substance	MIC [1]	MIC [2]	MIC [3]	MIC [4]	MIC [5]	MIC [6]	inhibition [7]
H-FKKFWKWFRRFGGGFIKHFIHRF-NH2	8 µg/mL	32 µg/mL	62.5 µg/mL	125 µg/mL	32 µg/mL	125 µg/mL	
H-IKQLLHFFQRF-NH2	24 µg/mL	62.5 µg/mL	62.5 µg/mL	32 µg/mL	62.5 µg/mL	62.5 µg/mL	
H-IKQLLHFFQRFGGGFIKHFIHRF-NH2	8 µg/mL	32 µg/mL	16 µg/mL	32 µg/mL	62.5 µg/mL	125 µg/mL	
H-LQLLKQLLKLLKQF-NH2	8 µg/mL	8 µg/mL	16 µg/mL	8 µg/mL	16 µg/mL	8 µg/mL	
H-LQLLKQLLKLLKQFSATFIKHFIHRF-NH2	8 µg/mL	16 µg/mL	32 µg/mL	16 µg/mL	32 µg/mL	32 µg/mL	
H-LQLLKQLLKLLKQFSGGFIKHFIHRF-NH2	8 µg/mL	16 µg/mL	32 µg/mL	16 µg/mL	32 µg/mL	32 µg/mL	
H-RWRRLLKKLHHLLH-NH2	8 µg/mL	16 µg/mL	32 µg/mL	16 µg/mL	16 µg/mL	8 µg/mL	
H-RWRRLLKKLHHLLHSATFIKHFIHRF-NH2	8 µg/mL	16 µg/mL	16 µg/mL	16 µg/mL	32 µg/mL	32 µg/mL	Active
H-RWRRLLKKLHHLLHSGGFIKHFIHRF-NH2	8 µg/mL	32 µg/mL	32 µg/mL	16 µg/mL	32 µg/mL	32 µg/mL	
H-RWRWRWFGGGFIKHFIHRF-NH2	8 µg/mL	32 µg/mL	32 µg/mL	32 µg/mL	32 µg/mL	62.5 µg/mL	
H-RWRWRWFSATFIKHFIHRF-NH2	8 µg/mL	32 µg/mL	16 µg/mL	62.5 µg/mL	62.5 µg/mL	62.5 µg/mL	
H-RWRWRWFSGGFIKHFIHRF-NH2	8 µg/mL	32 µg/mL	32 µg/mL	32 µg/mL	32 µg/mL	62.5 µg/mL	
